Consider eight molecules from ChEMBL document CHEMBL1909522, “Inhibitory effect on NO production of phenolic compounds from Myristica fragrans” (Bioorg Med Chem Lett, 2011).

Each structure is given as a SMILES string. The source made the active and inactive calls. No cut-off for these calls is given here.

Series [1] concerns RAW264.7. The series can be described thus: Cytotoxicity against mouse RAW264.7 cells assessed as cell viability at 50 uM after 24 hrs by MTT assay. Format: cell-based. Conditions: raw264.7, 24 h. An outline of the steps: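 Cells remaining after the Griess step, with or without LPS (1 µg/mL) and compound at 50 µM for 24 h, assessed by MTT colorimetric assay for viability.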
A general note: Tetrazolium dyes change colour on reduction, which living cells bring about.

Series [2] relates to RAW264.7. The series can be described thus: Antiinflammatory activity in mouse RAW264.7 cells assessed as inhibition of LPS-induced NO production after 24 hrs by Griess reagent method. It counts as functional, cell-based. Conditions: RAW264.7, 24 h. An outline of the steps:
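RAW264.7 cells (1 × 10^5 per well) stimulated with 1 µg/mL LPS for 24 h with or without test compounds (0.5–25 µM). Nitrite in culture supernatant measured by Griess reaction as NO marker. IC50 relative to vehicle control; average of three repeated experiments.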
A general note: Nitrite, measured by Griess reagent, commonly stands in for NO production.

Series [3] relates to RAW264.7. Nature of the series: Antiinflammatory activity in mouse RAW264.7 cells assessed as inhibition of LPS-stimulated COX2 expression after 18 hrs by immunoblot analysis. Format: functional, cell-based. The method, boiled down:
(§1)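 RAW264.7 cells pretreated 30 min with compound (0, 1, 3, 10 µM), then stimulated with LPS 1 µg/mL for 18 h. Lysates in Tris-HCl pH 7.5/NP-40 buffer with protease/phosphatase inhibitors; 50 µg protein per lane on SDS-PAGE, PVDF transfer, antibody probing, ECL detection. Densitometry normalized to α-tubulin; mean ± S.D.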

Series [4] concerns RAW264.7. The series can be described thus: Antiinflammatory activity in mouse RAW264.7 cells assessed as inhibition of LPS-stimulated iNOS expression after 18 hrs by immunoblot analysis. It counts as functional, cell-based. An outline of the steps: as §1
In general terms: In western blotting, separated proteins are transferred to a membrane and probed.

For series [5], the system named is RAW264.7. The series can be described thus: Antiinflammatory activity in mouse RAW264.7 cells assessed as inhibition of LPS-stimulated alpha-tubulin expression at 0.1 to 10 uM after 18 hrs by immunoblot analysis. It counts as functional, cell-based.

For `Oc1ccc([C@@H](O)CCc2ccc3c(c2)OCO3)c(O)c1`, the Activity entry in the series on RAW264.7 [1] was “Non-toxic”. Further, the IC50 (usually the concentration that inhibits the measured activity by half) with RAW264.7 [2] is more than 50 µM.

As for `COc1cc(CC[C@H](O)c2ccc(O)cc2O)ccc1O`, the Activity result in the series with RAW264.7 [1] is listed as “Non-toxic”. In addition, the IC50 in the series on RAW264.7 [2] was more than 50 µM.

Turning to `O=C(CCCCCCCCc1ccc(O)c(O)c1)c1c(O)cccc1O` [MALABARICONE C], the inhibition result in the series on RAW264.7 [3] and in the series with RAW264.7 [4] was “Dose-dependent effect” in each case. The Activity result in the series on RAW264.7 [1] was “Non-toxic”. The 50% inhibitory concentration (IC50) in the series on RAW264.7 [2] was found to be 2.3 µM. The inhibition entry in the series on RAW264.7 [5] is “inactive”.

In the case of `COc1cc(C[C@@H](C)[C@H](C)c2cc(O)c(O)c(OC)c2)ccc1O`, the Activity result with RAW264.7 [1] is recorded as “Non-toxic”. The IC50 with RAW264.7 [2] was determined as 32.5 µM.

For `C/C=C/c1ccc(O[C@H](C)[C@@H](O)c2ccc(O)c(OC)c2)c(OC)c1`, in the series on RAW264.7 [1], the Activity result was “Non-toxic”. In addition, the IC50 with RAW264.7 [2] came to 25 µM.

In the case of `C=CCc1cc(OC)c(O[C@H](C)[C@@H](OC(C)=O)c2ccc(OC)c(OC)c2)c(OC)c1`, the IC50 in the series with RAW264.7 [2] was 24.5 µM.

In the case of `CC1=C(O)C(=O)C=C2C1=CC=C1[C@@]2(C)CC[C@@]2(C)[C@@H]3C[C@](C)(C(=O)O)CC[C@]3(C)CC[C@]12C` [CELASTROL], in the series on RAW264.7 [2], the IC50 was found to be 1 µM.

Turning to `C=CCc1cc(OC)c(O[C@H](C)[C@@H](O)c2ccc(OC)c(OC)c2)c(OC)c1`, the Activity entry in the series with RAW264.7 [1] is “Non-toxic”. Further, in the series with RAW264.7 [2], the IC50 was more than 50 µM.
